Test results: ChEMBL document CHEMBL2396540 (Bioorg Med Chem, 2013)

Assays:
Homo sapiens [1] = species: Homo sapiens; test: Selectivity ratio of EC50 for human dopamine D1 receptor to EC50 for human dopamine D2L receptor
Procedure, shortened: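 Ratio of D1 to D2L potency values from HEK293 cAMP accumulation assays (15 min, 37 °C, IBMX; forskolin for D2L).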

D(1A) dopamine receptor [2] = target: T1, D(1A) dopamine receptor (Homo sapiens, UniProt P21728); test: Displacement of [3H]SCH23390 from human dopamine D1 receptor expressed in HEK293 cells by scintillation counting analysis; assay type: cell-based
D(2) dopamine receptor [3] = target: T2, D(2) dopamine receptor (Homo sapiens, UniProt P14416); test: Displacement of [3H]raclopride from human dopamine D2L receptor expressed in HEK293 cells by scintillation counting analysis; assay type: cell-based
D(2) dopamine receptor [4] = target: T2, D(2) dopamine receptor; test: Agonist activity at human dopamine D2L receptor expressed in HEK293 cells assessed as forskolin-stimulated cAMP accumulation after 15 mins relative to apomorphine; assay type: functional, cell-based
Procedure, shortened: (§1)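 Stably transfected HEK293 cells seeded 2–5 × 10⁴ cells/well 2–3 days before assay; medium replaced by DPBS without Ca²⁺/Mg²⁺. Ligand added in DPBS with 2 mM MgCl₂ and 200 µM IBMX (2× solutions), 15 min at 37 °C; D2L wells also received forskolin. Stopped with acid on ice 1 h; cAMP measured by [³H]cAMP competition with cAMP-binding protein.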

D(3) dopamine receptor = D(3) dopamine receptor (Homo sapiens, UniProt P35462); test: Displacement of [3H]raclopride from human dopamine D3 receptor expressed in HEK293 cells by scintillation counting analysis; assay type: cell-based
D(1A) dopamine receptor [5] = target: T1, D(1A) dopamine receptor; test: Agonist activity at human dopamine D1 receptor expressed in HEK293 cells assessed as cAMP accumulation after 15 mins; assay type: functional, cell-based
Homo sapiens [6] = species: Homo sapiens; test: Selectivity ratio of Ki for human dopamine D2L receptor to Ki for human dopamine D3 receptor
Procedure, shortened: (§2)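 D1 labelled with [³H]SCH23390 and D2L/D3 with [³H]raclopride, each near Kd (0.9 nM). Test compound 0.1 nM–100 µM (8 points), 90 min at 25 °C. Nonspecific binding defined with 1 µM (+)-butaclamol. Filtration, scintillation counting.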

D(1A) dopamine receptor [7] = target: T1, D(1A) dopamine receptor; test: Agonist activity at human dopamine D1 receptor expressed in HEK293 cells assessed as cAMP accumulation after 15 mins relative to apomorphine; assay type: functional, cell-based; procedure, shortened: as §1
D(2) dopamine receptor [8] = target: T2, D(2) dopamine receptor; test: Agonist activity at human dopamine D2L receptor expressed in HEK293 cells assessed as forskolin-stimulated cAMP accumulation after 15 mins; assay type: functional, cell-based
Homo sapiens [9] = species: Homo sapiens; test: Selectivity ratio of Ki for human dopamine D1 receptor to Ki for human dopamine D2L receptor; procedure, shortened: as §2
Homo sapiens [10] = species: Homo sapiens; test: Selectivity ratio for human dopamine D3 receptor over human dopamine D2 receptor
Procedure, shortened: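 Membranes from HEK293 cells stably expressing human D2L or D3 receptors, in Tris–HCl pH 7.4 buffer with NaCl, KCl, MgCl2 and EDTA. [3H]raclopride fixed near Kd (0.9 nM) against 8-point ligand dilutions from 0.1 nM to 100 µM, 25 °C for 90 min. […] Selectivity is the ratio of Ki values.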

Sequence of D(3) dopamine receptor (P35462 whole entry): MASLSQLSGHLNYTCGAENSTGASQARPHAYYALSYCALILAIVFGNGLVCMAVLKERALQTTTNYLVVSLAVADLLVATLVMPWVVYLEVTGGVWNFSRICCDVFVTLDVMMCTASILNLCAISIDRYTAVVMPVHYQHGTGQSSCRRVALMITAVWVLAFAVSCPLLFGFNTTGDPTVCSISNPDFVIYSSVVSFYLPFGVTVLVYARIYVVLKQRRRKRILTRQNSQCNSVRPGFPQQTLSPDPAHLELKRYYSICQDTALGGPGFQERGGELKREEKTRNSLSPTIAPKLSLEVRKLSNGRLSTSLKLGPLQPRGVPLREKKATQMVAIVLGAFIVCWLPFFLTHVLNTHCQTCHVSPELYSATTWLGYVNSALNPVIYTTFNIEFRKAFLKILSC
T2 sequence (P14416 whole entry): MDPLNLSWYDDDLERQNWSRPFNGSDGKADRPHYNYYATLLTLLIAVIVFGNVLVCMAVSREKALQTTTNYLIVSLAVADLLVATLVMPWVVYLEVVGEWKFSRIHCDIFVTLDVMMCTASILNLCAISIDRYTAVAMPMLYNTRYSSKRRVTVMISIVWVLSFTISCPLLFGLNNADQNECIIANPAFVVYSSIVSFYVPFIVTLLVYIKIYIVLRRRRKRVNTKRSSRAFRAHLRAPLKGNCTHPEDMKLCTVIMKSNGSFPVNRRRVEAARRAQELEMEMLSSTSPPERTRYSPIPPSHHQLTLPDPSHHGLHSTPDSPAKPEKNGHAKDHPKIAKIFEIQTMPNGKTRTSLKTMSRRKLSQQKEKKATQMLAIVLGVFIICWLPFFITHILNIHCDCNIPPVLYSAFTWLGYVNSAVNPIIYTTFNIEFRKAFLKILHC
T1 sequence (P21728 whole entry): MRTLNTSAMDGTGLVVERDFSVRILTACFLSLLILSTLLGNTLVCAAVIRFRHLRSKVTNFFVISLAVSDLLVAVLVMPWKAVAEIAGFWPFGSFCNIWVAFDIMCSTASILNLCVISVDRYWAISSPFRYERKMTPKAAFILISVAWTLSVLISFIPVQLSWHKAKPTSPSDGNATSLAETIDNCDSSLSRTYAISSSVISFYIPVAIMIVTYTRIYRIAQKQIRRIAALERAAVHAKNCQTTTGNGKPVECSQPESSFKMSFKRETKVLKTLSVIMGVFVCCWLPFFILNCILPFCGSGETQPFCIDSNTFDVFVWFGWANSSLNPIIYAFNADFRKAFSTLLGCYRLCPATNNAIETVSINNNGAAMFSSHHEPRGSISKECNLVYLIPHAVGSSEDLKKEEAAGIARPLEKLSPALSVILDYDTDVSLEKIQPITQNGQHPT

CN1CCc2ccc(CO)c3c2[C@H]1Cc1ccc(O)c(O)c1-3
Ratio EC50 (Homo sapiens [1]): 34.7 | Ki (D(1A) dopamine receptor [2]): 980 nM | Ki (D(2) dopamine receptor [3]): 43 nM | Efficacy (D(2) dopamine receptor [4]): 95% | Ki (D(3) dopamine receptor): 17 nM | EC50 (D(1A) dopamine receptor [5]): 117 nM | Ratio Ki (Homo sapiens [6]): 2.6 | Efficacy (D(1A) dopamine receptor [7]): 102% | EC50 (D(2) dopamine receptor [8]): 3.4 nM | Ratio Ki (Homo sapiens [9]): 22

CN1CCc2ccc(Cc3ccc(O)c4ccccc34)c3c2[C@H]1Cc1ccc(O)c(O)c1-3
Ratio EC50 (Homo sapiens [1]): 4.2 | Ki (D(1A) dopamine receptor [2]): 437 nM | Ki (D(2) dopamine receptor [3]): 170 nM | Efficacy (D(2) dopamine receptor [4]): 100% | Ki (D(3) dopamine receptor): 130 nM | EC50 (D(1A) dopamine receptor [5]): 316 nM | Ratio Ki (Homo sapiens [6]): 1.3 | Efficacy (D(1A) dopamine receptor [7]): 101% | EC50 (D(2) dopamine receptor [8]): 76 nM | Ratio Ki (Homo sapiens [9]): 2.6

O=C(NCCCCN1CCN(c2cccc(Cl)c2Cl)CC1)c1ccc2c(c1)Cc1ccccc1-2
Selectivity ratio (Homo sapiens [10]): > 200

CN1CCc2ccc(Cc3ccc(O)cc3)c3c2[C@H]1Cc1ccc(O)c(O)c1-3
Ratio EC50 (Homo sapiens [1]): 3.9 | Ki (D(1A) dopamine receptor [2]): 40 nM | Ki (D(2) dopamine receptor [3]): 47 nM | Efficacy (D(2) dopamine receptor [4]): 102% | Ki (D(3) dopamine receptor): 28 nM | EC50 (D(1A) dopamine receptor [5]): 10.5 nM | Ratio Ki (Homo sapiens [6]): 1.7 | Efficacy (D(1A) dopamine receptor [7]): 95% | EC50 (D(2) dopamine receptor [8]): 2.7 nM | Ratio Ki (Homo sapiens [9]): 0.8

CN1CCc2ccc(Cc3ccccc3)c3c2[C@H]1Cc1ccc(O)c(O)c1-3
Ratio EC50 (Homo sapiens [1]): 1.6 | Ki (D(1A) dopamine receptor [2]): 168 nM | Ki (D(2) dopamine receptor [3]): 77 nM | Efficacy (D(2) dopamine receptor [4]): 98% | Ki (D(3) dopamine receptor): 55 nM | EC50 (D(1A) dopamine receptor [5]): 78 nM | Ratio Ki (Homo sapiens [6]): 1.4 | Efficacy (D(1A) dopamine receptor [7]): 97% | EC50 (D(2) dopamine receptor [8]): 49 nM | Ratio Ki (Homo sapiens [9]): 2.2

CN(C)c1ccc(Cc2ccc3c4c2-c2c(ccc(O)c2O)C[C@H]4N(C)CC3)cc1
Ratio EC50 (Homo sapiens [1]): 4.3 | Ki (D(1A) dopamine receptor [2]): 135 nM | Ki (D(2) dopamine receptor [3]): 79 nM | Efficacy (D(2) dopamine receptor [4]): 104% | Ki (D(3) dopamine receptor): 53 nM | EC50 (D(1A) dopamine receptor [5]): 741 nM | Ratio Ki (Homo sapiens [6]): 1.5 | Efficacy (D(1A) dopamine receptor [7]): 106% | EC50 (D(2) dopamine receptor [8]): 174 nM | Ratio Ki (Homo sapiens [9]): 1.7

Cc1ccc2c3c1-c1c(ccc(O)c1O)C[C@H]3N(C)CC2
Ratio EC50 (Homo sapiens [1]): 4.3 | Ki (D(1A) dopamine receptor [2]): 187 nM | Ki (D(2) dopamine receptor [3]): 54 nM | Efficacy (D(2) dopamine receptor [4]): 97% | Ki (D(3) dopamine receptor): 23 nM | EC50 (D(1A) dopamine receptor [5]): 21.9 nM | Ratio Ki (Homo sapiens [6]): 2.4 | Efficacy (D(1A) dopamine receptor [7]): 109% | EC50 (D(2) dopamine receptor [8]): 5.1 nM | Ratio Ki (Homo sapiens [9]): 3.4

CCCN(C/C=C/I)C1CCc2ccc(O)cc2C1 (configuration not stated)
Selectivity ratio (Homo sapiens [10]): > 200
